Test results taken from ChEMBL document CHEMBL1140030, “Spin trapping experiments with different carbamoyl-substituted EMPO derivatives” (Bioorg Med Chem, 2008).

Columns and labels:
[1] = Partition coefficient, P in n-octanol/phosphate buffer at pH 7.0
[2] = Antioxidant spin trapping activity assessed as carbon centered radical adduct formation from methanol; type: physicochemical
Method in brief: (§1)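 Fenton-type generation of alcohol-derived carbon radicals: spin trap (40 mM, init. conc.), FeSO4 (1 mM), EDTA (2 mM), H2O2 (0.2%) in methanol or ethanol/water; stopped after 10 s by 1:1 dilution with 300 mM phosphate buffer pH 7.4 containing 20 mM DTPA; ESR: sweep 80 G, modulation 0.21 G, 20 mW, gain 4×10^4, 57 G/min.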

[3] = Antioxidant spin trapping activity assessed as alkoxyl radical adducts formation from ethanol; type: physicochemical
Method in brief: (§2)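 Alkoxyl adducts by nucleophilic addition: spin trap (1 M, init. conc., in methanol or ethanol) incubated 10 s with FeCl3 (2 mM in the alcohol), then stopped by 1:20 dilution with phosphate buffer (0.3 M, pH 7.4, 20 mM DTPA); ESR recorded at 9.7 GHz, sweep width 80 G.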

[4] = Antioxidant spin trapping activity assessed as hydroxyl radical adducts formation by Fenton system; type: physicochemical
Method in brief: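 Hydroxyl adducts: spin trap (40 mM, initial) with Fenton mix of FeSO4 (1 mM), EDTA (2 mM), H2O2 (0.2%); after 10 s diluted 1:1 with 300 mM phosphate buffer pH 7.4 containing 20 mM DTPA; ESR at sweep 80 G, modulation 0.21 G, microwave 20 mW, time constant 0.08 s, gain 2×10^4, 57 G/min.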

[5] = Antioxidant spin trapping activity assessed as carbon centered radical adduct formation from formate; type: physicochemical
Method in brief: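 CO2 anion radical adducts: spin trap (40 mM, init. conc.) with FeSO4 (1 mM), EDTA (2 mM), H2O2 (0.2%) in aqueous sodium formate (200 mM); reaction stopped after 10 s by 1:1 dilution into 300 mM phosphate buffer pH 7.4 with 20 mM DTPA, then ESR spectrum recorded (sweep width 80 G).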

[6] = Antioxidant spin trapping activity assessed as carbon centered radical adduct formation from ethanol; type: physicochemical
Method in brief: as §1

[7] = Antioxidant spin trapping activity assessed as alkoxyl radical adducts formation from methanol; type: physicochemical
Method in brief: as §2

| SMILES | P [1] | Activity [2] | Activity [3] | Activity [4] | Activity [5] | Activity [6] | Activity [7] |
| --- | --- | --- | --- | --- | --- | --- | --- |
| CCOC(=O)C1(C)CCC=[N+]1[O-] (stereo unspecified) | 0.15 | – | – | – | – | – | – |
| CCCC1(C(N)=O)CCC=[N+]1[O-] (stereo unspecified) | 0.211 | Active | Active | Active | Active | Active | – |
| CCC1(C(N)=O)CCC=[N+]1[O-] (stereo unspecified) | 0.056 | – | – | Active | Active | – | – |
| CCCCC1(C(N)=O)CCC=[N+]1[O-] (stereo unspecified) | 0.668 | – | – | Active | Active | – | – |

Now from value to compound:

| P [1] | Activity [2] | Activity [3] | Activity [4] | Activity [5] | Activity [6] | Activity [7] | SMILES |
| --- | --- | --- | --- | --- | --- | --- | --- |
| 0.016 | – | – | – | – | – | – | CC1(C(N)=O)CCC=[N+]1[O-] (stereo unspecified) |
| 2.72 | Active | Active | Active | Active | Active | Active | CCCCCC1(C(N)=O)CCC=[N+]1[O-] (stereo unspecified) |
